ChEMBL document CHEMBL4376838, “Discovery of Novel Celastrol Derivatives as Hsp90-Cdc37 Interaction Disruptors with Antitumor Activity” (J Med Chem, 2019)
Activity calls are given as the source filed them. No cut-off for these calls is given here.

Assays:
HepG2 = assay: Antiproliferative activity against human HepG2 cells assessed as inhibition of cell growth incubated for 48 hrs by MTT assay; format: functional, cell-based; conditions: HepG2, 48 h
How it was run: (§1)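 MTT read-out. Cells seeded at 5.0 × 10⁴ cells/ml and cultured 24 h, then exposed to the drug over a range of concentrations for 48 h, with matching DMSO as control. MTT (5 mg/ml) added for 4 h, supernatant removed, formazan dissolved in DMSO, OD read at 570 nm. Run in triplicate, mean ± SD (n = 3).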

A549 [1] = assay: Antiproliferative activity against human A549 cells assessed as inhibition of cell growth incubated for 48 hrs by MTT assay; format: functional, cell-based; conditions: A549, 48 h; how it was run: as §1
A549 [2] = assay: Antiproliferative activity against human A549 cells assessed as inhibition of cell growth at 1.5 uM incubated for 48 hrs by MTT assay relative to control; format: functional; conditions: A549, 48 h; for inhibition of growth at 1.5 µM: read-out: GI
HOS = assay: Antiproliferative activity against human HOS cells assessed as inhibition of cell growth incubated for 48 hrs by MTT assay; format: functional, cell-based; how it was run: as §1
MCF7 = assay: Antiproliferative activity against human MCF7 cells assessed as inhibition of cell growth incubated for 48 hrs by MTT assay; format: functional, cell-based; conditions: MCF7, 48 h; how it was run: as §1
A549 [3] = assay: Induction of apoptosis in human A549 cells assessed as early apoptotic cells at 1.2 uM incubated for 48 hrs by Annexin V-FITC and PI staining based flow cytometric analysis (reference value: 0.5%); format: functional
How it was run: (§2)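 A549 cells (4×10^5 per 6 cm dish) cultured 24 h, then treated 48 h with compound or DMSO. Cells gently harvested, washed twice in cold PBS, resuspended in binding buffer with Annexin V and PI, stained 15 min at room temperature in the dark, analysed by flow cytometry. Mean ± SD, n = 3.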

[4] = molecular target: T1, Hsp90 co-chaperone Cdc37 (Homo sapiens) (UniProt Q16543); assay: Binding affinity to Cdc37 in human A549 cells assessed as inhibition of HSP90-Cdc37 interaction by measuring decrease in CDK4 protein level at 5 uM incubated for 12 hrs by Western blot analysis; format: cell-based
T1 sequence (whole entry): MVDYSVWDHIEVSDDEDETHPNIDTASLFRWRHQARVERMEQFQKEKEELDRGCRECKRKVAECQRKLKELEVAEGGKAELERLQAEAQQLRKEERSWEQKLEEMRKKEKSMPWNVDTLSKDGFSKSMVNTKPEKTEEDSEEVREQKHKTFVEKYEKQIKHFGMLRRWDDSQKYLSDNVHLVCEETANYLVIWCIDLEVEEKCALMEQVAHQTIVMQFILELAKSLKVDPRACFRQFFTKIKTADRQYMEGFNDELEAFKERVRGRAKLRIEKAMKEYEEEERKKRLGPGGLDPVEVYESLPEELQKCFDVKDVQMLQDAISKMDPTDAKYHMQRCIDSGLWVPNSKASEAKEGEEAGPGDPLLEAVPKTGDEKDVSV
How it was run: (§3)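 A549 cells seeded 5×10^5 per 6 cm dish, grown 12 h, then exposed to compound or DMSO for 12 h. Lysates adjusted to 3 mg/ml protein (BCA), run on 10% SDS-PAGE, immunoblotted for p-Akt and Cdk4. Band levels quantified against Hsp90 loading control. Three separate experiments, mean ± SD.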

[5] = molecular target: Heat shock protein HSP 90-alpha (Homo sapiens) (UniProt P07900); assay: Inhibition of ATP binding to human HSP90 alpha at 5 to 10 uM preincubated for 30 mins followed by gamma phosphate-linked ATP sepharose addition and measured after 30 mins by ATP-binding sepharose assay based western blot analysis
How it was run: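 Purified human Hsp90α incubated on ice 30 min with compound or DMSO in 10 mM Tris-HCl pH 7.5, 50 mM KCl, 5 mM MgCl2, 2 mM DTT, 20 mM Na2MoO4, 0.01% NP-40. γ-phosphate-linked ATP-Sepharose then added, 30 min at 37 °C with frequent mixing. Resin washed and pelleted, bound Hsp90α detected by SDS-PAGE/Western blot.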

A549 [6] = assay: Induction of apoptosis in human A549 cells assessed as necrotic cells at 1.2 uM incubated for 48 hrs by Annexin V-FITC and PI staining based flow cytometric analysis (reference value: 1.0%); format: functional; how it was run: as §2
A549 [7] = assay: Induction of apoptosis in human A549 cells assessed as late apoptotic cells at 1.2 uM incubated for 48 hrs by Annexin V-FITC and PI staining based flow cytometric analysis (reference value: 3.0%); format: functional; how it was run: as §2
A549 [8] = assay: Induction of apoptosis in human A549 cells assessed as viable cells at 1.2 uM incubated for 48 hrs by Annexin V-FITC and PI staining based flow cytometric analysis (reference value: 95.5%); format: functional; conditions: A549, 48 h, read-out: Activity; how it was run: as §2
[9] = molecular target: T1, Hsp90 co-chaperone Cdc37 (Homo sapiens); assay: Binding affinity to Cdc37 in human A549 cells assessed as inhibition of HSP90-Cdc37 interaction by measuring decrease in Akt phosphorylation level at 5 uM incubated for 12 hrs by Western blot analysis; format: cell-based; how it was run: as §3
A549 [10] = assay: Antiproliferative activity against human A549 cells assessed as inhibition of cell growth at 0.5 uM incubated for 48 hrs by MTT assay relative to control; format: functional; conditions: A549, 48 h, read-out: GI

Compound	IC50 (HepG2)	IC50 (A549 [1])	inhibition of growth at 1.5 µM (A549 [2])	IC50 (HOS)	IC50 (MCF7)	Activity (A549 [3])	inhibition [4]	inhibition [5]	inhibition at 1.5 µM (A549 [2])	Activity (A549 [6])	Activity (A549 [7])	viability at 1.2 µM (A549 [8])	inhibition [9]	inhibition of growth at 0.5 µM (A549 [10])
COc1ccc(/C(C#N)=C/C(=O)OCCCOC(=O)[C@]2(C)CC[C@]3(C)CC[C@]4(C)C5=CC=C6C(=CC(=O)C(O)=C6C)[C@]5(C)CC[C@@]4(C)[C@@H]3C2)cc1	1270 nM	1090 nM	53.4%	1750 nM	1100 nM									
COc1ccc(/C(C#N)=C/C(=O)OCCOC(=O)[C@]2(C)CC[C@]3(C)CC[C@]4(C)C5=CC=C6C(=CC(=O)C(O)=C6C)[C@]5(C)CC[C@@]4(C)[C@@H]3C2)cc1	970 nM	1790 nM	48.1%	1140 nM	970 nM									
CC1=C(O)C(=O)C=C2C1=CC=C1[C@@]2(C)CC[C@@]2(C)[C@@H]3C[C@](C)(C(=O)OCCCOC(=O)/C=C(\C#N)c4ccccc4)CC[C@]3(C)CC[C@]12C	760 nM	1410 nM	53.7%	450 nM	980 nM									
CC1=C(O)C(=O)C=C2C1=CC=C1[C@@]2(C)CC[C@@]2(C)[C@@H]3C[C@](C)(C(=O)O)CC[C@]3(C)CC[C@]12C [CELASTROL]	3180 nM	1480 nM		1460 nM	2040 nM	7.5%	Active	inactive	48%	3.9%	15.6%	73%	Active	
CC1=C(O)C(=O)C=C2C1=CC=C1[C@@]2(C)CC[C@@]2(C)[C@@H]3C[C@](C)(C(=O)OCCOC(=O)/C=C(\C#N)c4ccccc4)CC[C@]3(C)CC[C@]12C	650 nM	1020 nM	59.6%	540 nM	700 nM									
CC1=C(O)C(=O)C=C2C1=CC=C1[C@@]2(C)CC[C@@]2(C)[C@@H]3C[C@](C)(C(=O)OCCOC(=O)/C=C(\C#N)c4ccc(F)cc4)CC[C@]3(C)CC[C@]12C	3890 nM	1020 nM	65.9%	2180 nM	2350 nM									
COC(=O)CSC1C=C2C(C)(CC[C@@]3(C)[C@@H]4C[C@](C)(C(=O)OCCCOC(=O)/C=C(\C#N)c5ccc(F)cc5)CC[C@]4(C)CC[C@]23C)c2cc(OC(C)=O)c(OC(C)=O)c(C)c21 (single isomer, unassigned)														20.5%
